Values after ≈ are worked out from the molar mass of the structure shown.
Experiments:
Format in all cases: functional
[1] = test system: Prevotella bivia; test: Antibacterial activity against Prevotella bivia isolated from patient with diabetic foot infection after 44 to 48 hrs by agar dilution method
Method in brief: (§1)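 CLSI M11-A7 agar dilution: serial twofold drug dilutions made on the test day and added to molten agar. Spots of 10^5 CFU were applied by replicator, with drug-free control plates inoculated before and after each set. Incubation was 44 to 48 h at 37°C in an anaerobic chamber. MIC was the lowest concentration giving no growth or a marked change in growth versus controls.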

[2] = test system: Anaerocolumna aminovalerica; test: Antibacterial activity against Clostridium aminovalericum isolated from patient with diabetic foot infection after 44 to 48 hrs by agar dilution method; method in brief: as §1
[3] = test system: Lacrimispora sphenoides; test: Antibacterial activity against Clostridium sphenoides isolated from patient with diabetic foot infection after 44 to 48 hrs by agar dilution method; method in brief: as §1
[4] = test system: Peptoniphilus asaccharolyticus; test: Antibacterial activity against Peptoniphilus asaccharolyticus isolated from patient with diabetic foot infection after 44 to 48 hrs by agar dilution method; method in brief: as §1
[5] = test system: Staphylococcus lugdunensis; test: Antibacterial activity against Staphylococcus lugdunensis isolated from patient with diabetic foot infection after 18 to 24 hrs by broth microdilution method
Method in brief: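 Subcultured on Trypticase soy blood agar, then broth microdilution in cation-adjusted Mueller-Hinton broth. Trays were made in-house with serial twofold drug dilutions and stored at −70°C. Inoculum was colonies from overnight growth, final approximately 5 × 10^5 CFU/ml. MIC was read after 18 to 24 h at 37°C. QC strains: S. aureus ATCC 29213 and E. coli ATCC 25922.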

[6] = test system: Streptococcus agalactiae; test: Antibacterial activity against Streptococcus agalactiae isolated from patient with diabetic foot infection after 18 to 24 hrs by broth microdilution method
Method in brief: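 Streptococcal isolates were subcultured on Trypticase soy blood agar. Broth microdilution used cation-adjusted Mueller-Hinton broth with lysed horse blood, in in-house trays of serial twofold drug dilutions stored at −70°C. Overnight colonies were suspended to a final inoculum of approximately 5 × 10^5 CFU/ml. MIC was read after 18 to 24 h incubation at 37°C.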

[7] = test system: Bacteroides caccae; test: Antibacterial activity against Bacteroides caccae isolated from patient with diabetic foot infection after 44 to 48 hrs by agar dilution method; method in brief: as §1
[8] = test system: Bacteroides stercoris; test: Antibacterial activity against Bacteroides stercoris isolated from patient with diabetic foot infection after 44 to 48 hrs by agar dilution method; method in brief: as §1
[9] = test system: Staphylococcus aureus; test: Antibacterial activity against methicillin-sensitive Staphylococcus aureus isolated from patient with diabetic foot infection assessed as percent resistant isolates after 18 to 24 hrs by broth microdilution method
Method in brief: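 Isolates grown on Trypticase soy blood agar, then tested by broth microdilution in unsupplemented cation-adjusted Mueller-Hinton broth. In-house trays held serial twofold drug dilutions and were stored at −70°C. Overnight colonies were suspended to a final inoculum near 5 × 10^5 CFU/ml, and trays read after 18–24 h at 37°C. QC strains: S. aureus ATCC 29213, E. coli ATCC 25922.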

[10] = test system: Staphylococcus lugdunensis; test: Antibacterial activity against Staphylococcus lugdunensis isolated from patient with diabetic foot infection assessed as percent resistant isolates after 18 to 24 hrs by broth microdilution method
Method in brief: (§2)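 Aerobes subcultured on Trypticase soy blood agar, then broth microdilution in cation-adjusted Mueller-Hinton broth. Trays prepared in-house with twofold dilutions and stored at −70°C. Overnight colonies suspended to about 5 × 10^5 CFU/ml final. Read after 18 to 24 h at 37°C. QC strains included S. aureus ATCC 29213 and E. coli ATCC 25922.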

[11] = test system: Bacteroides caccae; test: Antibacterial activity against Bacteroides caccae isolated from patient with diabetic foot infection assessed as percent resistant isolates after 44 to 48 hrs by agar dilution method
Method in brief: (§3)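 Agar dilution per CLSI M11-A7. Twofold drug dilutions made on the test day and added to molten agar. Replicator-applied inoculum of 10^5 CFU/spot. Drug-free control plates inoculated before and after each drug set. Incubation at 37°C for 44 to 48 h, anaerobic chamber. MIC taken as the lowest concentration giving no growth or a marked change in growth versus controls.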

[12] = test system: Bacteroides stercoris; test: Antibacterial activity against Bacteroides stercoris isolated from patient with diabetic foot infection assessed as percent resistant isolates after 44 to 48 hrs by agar dilution method; method in brief: as §3
[13] = test system: Parabacteroides distasonis; test: Antibacterial activity against Parabacteroides distasonis isolated from patient with diabetic foot infection assessed as percent resistant isolates after 44 to 48 hrs by agar dilution method; method in brief: as §3
[14] = test system: Parabacteroides merdae; test: Antibacterial activity against Parabacteroides merdae isolated from patient with diabetic foot infection assessed as percent resistant isolates after 44 to 48 hrs by agar dilution method; method in brief: as §3
[15] = test system: Anaerocolumna aminovalerica; test: Antibacterial activity against Clostridium aminovalericum isolated from patient with diabetic foot infection assessed as percent resistant isolates after 44 to 48 hrs by agar dilution method; method in brief: as §3
[16] = test system: Corynebacterium striatum; test: Antibacterial activity against Corynebacterium striatum isolated from patient with diabetic foot infection after 48 hrs by broth microdilution method
Method in brief: (§4)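 Isolates were subcultured on Trypticase soy blood agar. Broth microdilution used cation-adjusted Mueller-Hinton broth with lysed horse blood, in-house trays of twofold drug dilutions stored at −70°C. Colonies from overnight growth gave a final inoculum of about 5 × 10^5 CFU/ml. Trays were read after 18 to 24 h at 37°C, up to 48 h for some strains.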

[17] = test system: Corynebacterium accolens; test: Antibacterial activity against Corynebacterium accolens isolated from patient with diabetic foot infection after 48 hrs by broth microdilution method; method in brief: as §4
[18] = test system: Clostridium cadaveris; test: Antibacterial activity against Clostridium cadaveris isolated from patient with diabetic foot infection assessed as percent resistant isolates after 44 to 48 hrs by agar dilution method; method in brief: as §3
[19] = test system: Lacrimispora sphenoides; test: Antibacterial activity against Clostridium sphenoides isolated from patient with diabetic foot infection assessed as percent resistant isolates after 44 to 48 hrs by agar dilution method; method in brief: as §3
[20] = test system: Cutibacterium acnes; test: Antibacterial activity against Propionibacterium acnes isolated from patient with diabetic foot infection assessed as percent resistant isolates after 44 to 48 hrs by agar dilution method; method in brief: as §3
[21] = test system: Anaerococcus vaginalis; test: Antibacterial activity against Anaerococcus vaginalis isolated from patient with diabetic foot infection after 44 to 48 hrs by agar dilution method; method in brief: as §1
[22] = test system: Anaerococcus vaginalis; test: Antibacterial activity against Anaerococcus vaginalis isolated from patient with diabetic foot infection assessed as percent resistant isolates after 44 to 48 hrs by agar dilution method; method in brief: as §3
[23] = test system: Klebsiella aerogenes; test: Antibacterial activity against Enterobacter aerogenes isolated from patient with diabetic foot infection assessed as percent resistant isolates after 18 to 24 hrs by broth microdilution method; method in brief: as §2
[24] = test system: Proteus mirabilis; test: Antibacterial activity against Proteus mirabilis isolated from patient with diabetic foot infection assessed as percent resistant isolates after 18 to 24 hrs by broth microdilution method; method in brief: as §2
[25] = test system: Enterobacter cloacae; test: Antibacterial activity against Enterobacter cloacae isolated from patient with diabetic foot infection after 18 to 24 hrs by broth microdilution method
Method in brief: (§5)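 Isolates were subcultured on Trypticase soy blood agar and tested by broth microdilution in cation-adjusted Mueller-Hinton broth. In-house trays of twofold drug dilutions were stored at −70°C. Overnight colonies gave a final inoculum of about 5 × 10^5 CFU/ml. Plates were read after 18 to 24 h at 37°C.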

[26] = test system: Proteus mirabilis; test: Antibacterial activity against Proteus mirabilis isolated from patient with diabetic foot infection after 18 to 24 hrs by broth microdilution method; method in brief: as §5

Row | SMILES | MIC50 [1] | MIC90 [1] | MIC50 [2] | MIC90 [2] | MIC50 [3] | MIC90 [3] | MIC50 [4] | MIC90 [4] | MIC50 [5] | MIC90 [5] | MIC50 [6] | MIC90 [6] | MIC50 [7] | MIC90 [7] | MIC50 [8] | MIC90 [8] | Activity [9] | Activity [10] | Activity [11] | Activity [12] | further results
1 | CCC[C@@H]1C[C@@H](C(=O)N[C@@H]([C@H]2O[C@H](SC)[C@H](O)[C@@H](O)[C@H]2O)[C@H](C)Cl)N(C)C1 [CLINDAMYCIN] | ≤ 0.03 µg/mL | > 64 µg/mL | 0.5 µg/mL (≈ 1.18 µM) | 16 µg/mL (≈ 37.6 µM) | 0.5 µg/mL (≈ 1.18 µM) | 16 µg/mL (≈ 37.6 µM) | 0.125 µg/mL (≈ 0.294 µM) | > 64 µg/mL | 0.125 µg/mL (≈ 0.294 µM) | > 64 µg/mL | 0.125 µg/mL (≈ 0.294 µM) | > 64 µg/mL | 2 µg/mL (≈ 4.71 µM) | > 64 µg/mL | 2 µg/mL (≈ 4.71 µM) | > 64 µg/mL | 0% | 13% | 20% | 20% | Activity [13]: 20%; Activity [14]: 20%; Activity [15]: 23%; MIC50 [16]: 2 µg/mL (≈ 4.71 µM); MIC90 [16]: > 64 µg/mL; MIC50 [17]: 2 µg/mL (≈ 4.71 µM); MIC90 [17]: > 64 µg/mL; Activity [18]: 23%; Activity [19]: 23%; Activity [20]: 0%; MIC50 [21]: 0.125 µg/mL (≈ 0.294 µM); MIC90 [21]: 64 µg/mL (≈ 151 µM); Activity [22]: 18%
2 | C[C@@H](O)[C@H]1C(=O)N2C(C(=O)O)=C(S[C@@H]3CN[C@H](CNS(N)(=O)=O)C3)[C@H](C)[C@H]12 [DORIPENEM] | 0.06 µg/mL (≈ 0.143 µM) | 0.125 µg/mL (≈ 0.297 µM) | 0.06 µg/mL (≈ 0.143 µM) | 1 µg/mL (≈ 2.38 µM) | 0.06 µg/mL (≈ 0.143 µM) | 1 µg/mL (≈ 2.38 µM) | ≤ 0.015 µg/mL | 0.06 µg/mL (≈ 0.143 µM) | 0.125 µg/mL (≈ 0.297 µM) | 0.125 µg/mL (≈ 0.297 µM) | ≤ 0.015 µg/mL | 0.03 µg/mL (≈ 0.0713 µM) | 0.25 µg/mL (≈ 0.595 µM) | 1 µg/mL (≈ 2.38 µM) | 0.25 µg/mL (≈ 0.595 µM) | 1 µg/mL (≈ 2.38 µM) | 0% | 0% | 0% | 0% | Activity [23]: 0%; Activity [24]: 0%; Activity [13]: 0%; Activity [14]: 0%; Activity [15]: 0%; MIC50 [25]: 0.06 µg/mL (≈ 0.143 µM); MIC90 [25]: 0.25 µg/mL (≈ 0.595 µM); MIC50 [26]: 0.125 µg/mL (≈ 0.297 µM); MIC90 [26]: 0.25 µg/mL (≈ 0.595 µM); MIC50 [16]: 0.125 µg/mL (≈ 0.297 µM); MIC90 [16]: 0.25 µg/mL (≈ 0.595 µM); MIC50 [17]: 0.125 µg/mL (≈ 0.297 µM); MIC90 [17]: 0.25 µg/mL (≈ 0.595 µM); Activity [18]: 0%; Activity [19]: 0%; Activity [20]: 0%; MIC50 [21]: ≤ 0.015 µg/mL; MIC90 [21]: 0.06 µg/mL (≈ 0.143 µM); Activity [22]: 0%
3 | C[C@@H](O)[C@H]1C(=O)N2C(C(=O)O)=C(S[C@@H]3CN[C@H](C(=O)Nc4cccc(C(=O)O)c4)C3)[C@H](C)[C@H]12 [ERTAPENEM] | 0.25 µg/mL (≈ 0.526 µM) | 0.5 µg/mL (≈ 1.05 µM) | 0.25 µg/mL (≈ 0.526 µM) | 2 µg/mL (≈ 4.21 µM) | 0.25 µg/mL (≈ 0.526 µM) | 2 µg/mL (≈ 4.21 µM) | ≤ 0.015 µg/mL | 0.25 µg/mL (≈ 0.526 µM) | 0.5 µg/mL (≈ 1.05 µM) | 1 µg/mL (≈ 2.1 µM) | 0.06 µg/mL (≈ 0.126 µM) | 0.06 µg/mL (≈ 0.126 µM) | 1 µg/mL (≈ 2.1 µM) | 2 µg/mL (≈ 4.21 µM) | 1 µg/mL (≈ 2.1 µM) | 2 µg/mL (≈ 4.21 µM) | 0% | 0% | 0% | 0% | Activity [23]: 0%; Activity [24]: 0%; Activity [13]: 0%; Activity [14]: 0%; Activity [15]: 0%; MIC50 [25]: 0.06 µg/mL (≈ 0.126 µM); MIC90 [25]: 0.5 µg/mL (≈ 1.05 µM); MIC50 [26]: ≤ 0.015 µg/mL; MIC90 [26]: 0.25 µg/mL (≈ 0.526 µM); MIC50 [16]: 0.5 µg/mL (≈ 1.05 µM); MIC90 [16]: 1 µg/mL (≈ 2.1 µM); MIC50 [17]: 0.5 µg/mL (≈ 1.05 µM); MIC90 [17]: 1 µg/mL (≈ 2.1 µM); Activity [18]: 0%; Activity [19]: 0%; Activity [20]: 0%; MIC50 [21]: 0.125 µg/mL (≈ 0.263 µM); MIC90 [21]: 0.25 µg/mL (≈ 0.526 µM); Activity [22]: 0%

— ChEMBL document CHEMBL1153560, “In vitro activities of doripenem and six comparator drugs against 423 aerobic and anaerobic bacterial isolates from infected diabetic foot wounds” (2008)
